We go through two molecules from ChEMBL document CHEMBL4673205, “Structure-Based Design of a Covalent Inhibitor of the SET Domain-Containing Protein 8 (SETD8) Lysine Methyltransferase” (J Med Chem, 2016).

Calls of active or inactive are those of the source. No cut-off for these calls is given here. A value given as a limit tells only on which side of the number the result lay.

A short description of series [1]: Efflux ratio of compound. It is filed as ADME. To be noted: not told.
Series [2] addresses T1, N-lysine methyltransferase KMT5A (Homo sapiens) (UniProt Q9NQR1).
T1 sequence (whole entry): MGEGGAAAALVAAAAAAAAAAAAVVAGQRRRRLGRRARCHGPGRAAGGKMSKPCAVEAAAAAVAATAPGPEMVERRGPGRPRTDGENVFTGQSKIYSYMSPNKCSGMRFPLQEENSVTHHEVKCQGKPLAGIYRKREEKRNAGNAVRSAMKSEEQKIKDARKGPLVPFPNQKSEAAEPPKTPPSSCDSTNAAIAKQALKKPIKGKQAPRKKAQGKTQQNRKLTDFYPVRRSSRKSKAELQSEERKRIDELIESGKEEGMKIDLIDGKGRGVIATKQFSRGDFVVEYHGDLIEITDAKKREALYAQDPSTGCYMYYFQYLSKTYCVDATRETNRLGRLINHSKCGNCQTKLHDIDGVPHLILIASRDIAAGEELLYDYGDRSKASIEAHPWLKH
Description: Inhibition of wild type SETD8 catalytic domain (unknown origin) (234 to 380 residues) expressed in Escherichia coli assessed as compound-adduct dimer formation by measuring residual activity at 20 to 200 uM using varying levels of biotinylated H4 (1 to 24) peptide substrate measured after 1 hr in presence of [3H-SAM] by scintillation counting assay. To be noted: dose 20-200 µM. The procedure, abridged: (§1)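 The adduct was purified by gel filtration, giving monomer and dimer fractions that interconvert after a short time. Each fraction was tested in the enzymatic assay, and residual activity was expressed relative to wild-type SETD8.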

Series [3] in a line: Permeability of compound. It is filed as ADME. To be noted: not told; read-out: permeability.
Series [4] addresses N-lysine methyltransferase SMYD2 (Homo sapiens) (UniProt Q9NRG4). Description: Binding affinity to SMYD2 (unknown origin) by mass-spectrometric analysis.
The species entered for series [5] is Homo sapiens. Description: Binding affinity to human recombinant N-terminal His-tagged SETD8 C343S mutant (234 to 380 residues) expressed in Escherichia coli assessed as covalent adduct formation at 20 to 200 uM incubated for 3 hrs by LC-MSD-TOF analysis. The following applies: dose 20-200 µM.
In series [6] the target is T2, Histone-lysine N-methyltransferase SMYD3 (Homo sapiens) (UniProt Q9H7B4).
T2 sequence (whole entry): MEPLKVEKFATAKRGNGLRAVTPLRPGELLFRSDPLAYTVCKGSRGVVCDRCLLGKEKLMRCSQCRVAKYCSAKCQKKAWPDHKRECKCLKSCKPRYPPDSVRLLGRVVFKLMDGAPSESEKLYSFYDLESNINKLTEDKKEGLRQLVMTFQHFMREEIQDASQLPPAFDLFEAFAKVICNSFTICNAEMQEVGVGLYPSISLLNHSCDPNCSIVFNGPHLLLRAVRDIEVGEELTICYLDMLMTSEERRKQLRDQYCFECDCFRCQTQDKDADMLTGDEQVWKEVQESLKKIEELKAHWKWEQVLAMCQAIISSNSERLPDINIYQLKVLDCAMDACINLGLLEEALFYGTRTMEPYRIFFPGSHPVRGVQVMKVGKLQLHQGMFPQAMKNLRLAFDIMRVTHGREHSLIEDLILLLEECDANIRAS
Description: Binding affinity to SMYD3 (unknown origin) by mass-spectrometric analysis.

Series [7] has as its target T3, N-lysine methyltransferase KMT5A (Homo sapiens, UniProt Q9NQR1).
T3 sequence (Q9NQR1 whole entry): T1 sequence (whole entry)
In words: Inhibition of recombinant SETD8 catalytic domain (unknown origin) (232 to 393 residues) expressed in Escherichia coli assessed as reduction in incorporation of [3H]-labeled methyl group into biotinylated H4 (1 to 24) peptide measured after 1 hr using [3H-SAM] by scintillation proximity assay.

The target in series [8] is Histone-lysine N-methyltransferase EZH2 (Homo sapiens) (UniProt Q15910). Description: Binding affinity to PRC2 (unknown origin) by mass-spectrometric analysis.
Chain of Histone-lysine N-methyltransferase EZH2 (Homo sapiens) (Q15910 whole entry, looked up, the tested form may be a part): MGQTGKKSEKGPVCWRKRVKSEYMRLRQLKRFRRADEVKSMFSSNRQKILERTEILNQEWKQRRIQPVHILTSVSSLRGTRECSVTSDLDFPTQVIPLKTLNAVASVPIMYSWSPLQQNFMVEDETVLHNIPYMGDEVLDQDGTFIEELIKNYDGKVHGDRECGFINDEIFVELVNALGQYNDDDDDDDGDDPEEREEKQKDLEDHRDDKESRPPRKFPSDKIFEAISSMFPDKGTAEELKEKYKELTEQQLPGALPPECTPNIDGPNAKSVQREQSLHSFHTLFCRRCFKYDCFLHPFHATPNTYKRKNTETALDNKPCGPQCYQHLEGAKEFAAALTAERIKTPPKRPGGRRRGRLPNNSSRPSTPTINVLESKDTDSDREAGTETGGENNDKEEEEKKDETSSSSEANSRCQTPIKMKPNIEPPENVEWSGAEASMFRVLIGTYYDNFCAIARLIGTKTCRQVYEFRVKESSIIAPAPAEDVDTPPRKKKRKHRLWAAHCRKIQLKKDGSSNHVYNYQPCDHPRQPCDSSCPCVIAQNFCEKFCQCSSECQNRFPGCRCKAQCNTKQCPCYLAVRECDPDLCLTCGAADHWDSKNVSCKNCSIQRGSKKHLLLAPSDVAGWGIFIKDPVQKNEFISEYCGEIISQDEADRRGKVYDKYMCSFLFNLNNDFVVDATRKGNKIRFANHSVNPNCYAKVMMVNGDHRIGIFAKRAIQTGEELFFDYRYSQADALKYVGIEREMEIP
Series [9] deals with T1, N-lysine methyltransferase KMT5A (Homo sapiens). Description: Binding affinity to wild type SETD8 catalytic domain (unknown origin) (234 to 380 residues) expressed in Escherichia coli assessed as covalent adduct formation at 20 to 200 uM incubated for 3 hrs by LC-MSD-TOF analysis. The following applies: dose 20-200 µM.
Series [10] shares this target. Description: Binding affinity to wild type SETD8 catalytic domain (unknown origin) (234 to 380 residues) expressed in Escherichia coli assessed as covalent adduct formation at 20 to 200 uM incubated for 3 hrs in presence of GSH by LC-MSD-TOF analysis. To be noted: dose 20-200 µM.
Series [11] concerns the target T3, N-lysine methyltransferase KMT5A. In words: Inhibition of recombinant SETD8 catalytic domain (unknown origin) (232 to 393 residues) expressed in Escherichia coli assessed as reduction in incorporation of [3H]-labeled methyl group into biotinylated H4 (1 to 24) peptide measured after 5 hrs using [3H-SAM] by scintillation proximity assay. The essentials: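 SETD8 catalytic domain (residues 232–393) was expressed in E. coli and purified. Compound was preincubated with the enzyme for a set time (1 h or 5 h) before a scintillation proximity methylation assay. IC50 was taken from a fitted concentration–response curve.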

Series [12] has as its target T1, N-lysine methyltransferase KMT5A (Homo sapiens). Description: Inhibition of wild type SETD8 catalytic domain (unknown origin) (234 to 380 residues) expressed in Escherichia coli assessed as compound-adduct monomer formation by measuring residual activity at 20 to 200 uM using varying levels of biotinylated H4 (1 to 24) peptide substrate measured after 1 hr in presence of [3H-SAM] by scintillation counting assay. To be noted: dose 20-200 µM. The essentials:
as §1

For series [13] the target is unchanged. In words: Inhibition of SETD8 in human HeLa cells assessed as reduction in monomethylation of H4K20 up to 10 uM. To be noted: dose microM <=10. It is filed as cell-based.
The species entered for series [14] is Homo sapiens. Description: Binding affinity to human recombinant N-terminal His-tagged SETD8 C311S mutant (234 to 380 residues) expressed in Escherichia coli assessed as covalent adduct formation at 20 to 200 uM incubated for 3 hrs by LC-MSD-TOF analysis. To be noted: dose 20-200 µM.

Chain of N-lysine methyltransferase SMYD2 (Homo sapiens) (Q9NRG4 whole entry, the tested form may be a part): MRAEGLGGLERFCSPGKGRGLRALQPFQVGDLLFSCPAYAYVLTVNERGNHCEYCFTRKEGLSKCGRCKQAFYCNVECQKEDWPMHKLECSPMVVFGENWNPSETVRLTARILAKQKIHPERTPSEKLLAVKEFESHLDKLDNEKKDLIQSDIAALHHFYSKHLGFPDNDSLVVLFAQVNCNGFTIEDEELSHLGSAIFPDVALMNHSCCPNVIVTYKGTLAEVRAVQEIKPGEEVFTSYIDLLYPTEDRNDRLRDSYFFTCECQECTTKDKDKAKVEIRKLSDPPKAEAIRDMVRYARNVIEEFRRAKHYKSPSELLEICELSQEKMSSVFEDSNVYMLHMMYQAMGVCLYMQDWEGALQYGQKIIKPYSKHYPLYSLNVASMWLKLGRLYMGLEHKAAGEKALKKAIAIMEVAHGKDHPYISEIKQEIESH

In the case of `C=CC(=O)NCCCNc1nc(N2CCCC2)nc2cc(OC)c(OC)cc12`, the efflux ratio in series [1] was found to be 137. Besides, the Activity in [2] and in series [12] was 10% throughout. For the same molecule, the Papp in series [3] amounted to 0.44 ×10⁻⁶ cm/s. Further, the result (in series [4]; in series [6]; in series [8]; in the series filed under Homo sapiens [14]) was inactive. For the same molecule, the outcome (in the series filed under Homo sapiens [5]; in [9]; in series [10]) was Active. The results for the IC50 in [7] and in [11] were 6.9 µM and 804 nM, respectively. Also, the inhibition entry in series [13] is “inactive”.

As to `C=CC(=O)NCCCN(C)c1nc(N2CCCC2)nc2cc(OC)c(OC)cc12`, in series [7], the IC50 is over 200 µM. Moreover, the outcome in series [9] was inactive.
